HNF4A DNA FP – change in binding of human HNF4 alpha to DNA; activity change, % at 10 µM; HNF4a-FITC DNA binding, fluorescence polarization, 1 h; P41235; 360,000 tested, 0.3% active; in the data active = activity change above about 30%, passing the limit was not always enough
PKA-R2B act – activates the human PKA-R2B holoenzyme complex. 340,000 tested, 0.079% active. P22694+P31323. activation, % at 11.4 µM. PKA-R2B holoenzyme dissociation, Cy5-IP20 fluorescence polarization; R2B truncated from residue 108, S112A mutant; 0% DMSO only, 100% 113 µM cGMP;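 active = activation above a cutoff set at the mean over all compounds plus 3 SD, cut at about 18% in these data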;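 note: higher means more holoenzyme dissociation and a rise in polarization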
TPT1 inh – inhibitors of Candida albicans tRNA 2'-phosphotransferase TPT1. inhibition, % at 5 µM. recombinant caTPT1, FP RNA substrate dephosphorylation. 300,000 tested, 0.81% active;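 active = inhibition above the mean of all tested compounds plus 3 SD, set per screening campaign, cut at about 24% in these data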
PKA-R1A act – activates the PKA-R1A holoenzyme complex | 340,000 tested, 0.083% active | PKA-R1A dissociation, Cy5-IP20 fluorescence polarization; scaled: DMSO 0%, 113 µM cGMP 100% | activation, % at 11.4 µM;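 active = percent activation above the mean of all tested compounds plus 3 SD, cut at about 19% in these data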;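 note: higher means more PKAc released from R1A so a rise in polarization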
CSN inh – inhibitors of human CSN-mediated cullin deneddylation; Purified CSN, SCF-Nedd8-OG deneddylation, fluorescence polarization; inhibition, % at 12.5 µM; 360,000 tested, 0.38% active;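 active = pattern-corrected inhibition above about 35%, with an unprinted fluorescence ratio check between 0.5 and 1.5, limit read from the data, passing the limit was not always enough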
Target sequence (Q92905 whole entry, looked up, one chain of several): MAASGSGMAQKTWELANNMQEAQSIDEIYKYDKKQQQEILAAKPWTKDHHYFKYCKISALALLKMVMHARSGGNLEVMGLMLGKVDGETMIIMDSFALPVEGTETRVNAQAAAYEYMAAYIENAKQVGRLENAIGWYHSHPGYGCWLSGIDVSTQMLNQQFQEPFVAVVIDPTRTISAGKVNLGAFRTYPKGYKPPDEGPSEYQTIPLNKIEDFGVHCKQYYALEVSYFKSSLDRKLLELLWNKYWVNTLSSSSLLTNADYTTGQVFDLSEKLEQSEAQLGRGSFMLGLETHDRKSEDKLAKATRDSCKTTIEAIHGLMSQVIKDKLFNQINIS
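Detection – fluorescence polarization · System – HEK293T-derived human Csn5 enzyme · Controls – substrate-only high control, full reaction low control · Timing – 90 min, room temperature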
Rpn11 block – blocks the human proteasome subunit Rpn11; human 26S proteasome, Ub4-pepOG fluorescence polarization; 20S core pre-blocked with epoxomicin; AID 588493; O00487; 360,000 tested, 0.59% active; calls only at 20 µM;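 active = inhibition at 20 µM, scaled to each plate's controls, above about 33%, limit read from the data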
caTPT1 confirm – TPT1 (C. albicans) inhibition, confirmation; shares compounds with TPT1 inh; recombinant caTPT1, fluorescence polarization, RNase T1 coupled; inhibition, % at 5 µM; 2,400 tested, 74% active;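 active = inhibition above the primary screen limit, the mean inhibition of all tested compounds plus 3 SD, cut at about 25% in these data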
RNase T1 inh – RNase T1 inhibition in TPT1 counter-screen; shares compounds with TPT1 inh; RNase T1 cleavage, fluorescence polarization, 1536-well; inhibition, % at 5 µM; 2,400 tested, 83% active;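 active = inhibition above the solvent-only control well mean plus 3 SD, limit set per screening run, cut at about 23% in these data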;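 note: inhibitors block cleavage so intact labeled substrate keeps polarization high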
Target sequence (P00651 whole entry, looked up): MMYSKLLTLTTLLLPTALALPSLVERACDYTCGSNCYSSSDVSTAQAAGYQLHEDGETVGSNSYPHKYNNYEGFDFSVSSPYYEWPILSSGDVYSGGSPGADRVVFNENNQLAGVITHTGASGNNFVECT
Of the large screens only hits and unclear results are named; the others gave an inactive call (follow-up assays come after a bar, where shown). Only some compounds are listed: those with a hit (about 1.6% of all), similar ones and a draw of the others.

COc1ccc(C2NC3=C(CCCC3)C(C#N)(C#N)C2(C#N)C#N)cc1 (stereo unspecified)	TPT1 inh 33 (no result: HNF4A DNA FP, PKA-R2B act, PKA-R1A act, CSN inh, Rpn11 block) | caTPT1 confirm 34 | RNase T1 inh 47
COc1cccc(N=C2NC(=O)/C(=C/c3cc([N+](=O)[O-])ccc3O)S2)c1	HNF4A DNA FP 76, TPT1 inh 51 (not shown: Rpn11 block) | caTPT1 confirm 64 | RNase T1 inh 70
N#C/C(=C/c1ccc(-c2cc(C(=O)O)cc(C(=O)O)c2)o1)c1nc2ccccc2s1	TPT1 inh 141.1 (no result: HNF4A DNA FP, PKA-R2B act, PKA-R1A act, CSN inh, Rpn11 block) | caTPT1 confirm 141.3 | RNase T1 inh 132.9
O=C(O)Cc1sc(NCCc2ccccc2)nc1-c1ccc(F)cc1	TPT1 inh 27 | caTPT1 confirm inactive | RNase T1 inh inactive
c1ccc(-n2cnnc2SCc2nc3ccccc3s2)cc1	TPT1 inh 33 | caTPT1 confirm 49 | RNase T1 inh 61
O=C(Nc1cccc(C(F)(F)F)c1)C1Cc2c(-c3ccccc3)ccnc2O1 (stereo unspecified)	none (no result: PKA-R2B act, TPT1 inh, PKA-R1A act)
COC(=O)c1c(N)sc2c1CCN(c1ncc(C(F)(F)F)cc1Cl)C2	none
CC1CCCN(S(=O)(=O)CCNC(=O)c2ccccc2)C1 (stereo unspecified)	none
CSc1ccc(/C=N/NC(=O)c2cccc(O)c2)cc1	none
CCCC1=[N+](CC(=O)c2ccc(C)cc2)CCn2cccc21	TPT1 inh 62 | caTPT1 confirm inactive | RNase T1 inh inactive
C=Cc1ccc(N=Cc2c(O)ccc3ccccc23)cc1	TPT1 inh 40, CSN inh 39 (not shown: Rpn11 block) | caTPT1 confirm 129 | RNase T1 inh 133
Cc1ccc([C@H]2C[C@@H](O)[C@H](n3cc(C4CC4)nn3)CN2C(=O)C2CCCCC2)cc1	none (no result: TPT1 inh)
CC(=O)c1cc(NC(=O)c2cccc(C(F)(F)F)c2)c(=O)oc1/C=C/N(C)C	TPT1 inh 117 (not shown: Rpn11 block) | caTPT1 confirm 122 | RNase T1 inh 128
CCCCCCNC(=O)C(C#N)c1nc2ccccc2nc1N1CCCC1 (stereo unspecified)	TPT1 inh 63, CSN inh 40 | caTPT1 confirm 28 | RNase T1 inh 33
COc1ccc(C(=O)Nc2cc(C(C)=O)c(C)oc2=O)cc1	none
O=[N+]([O-])c1c(Nc2ccccn2)cc(Cl)c2nonc12	TPT1 inh 128 (not shown: Rpn11 block) | caTPT1 confirm 135 | RNase T1 inh 130
COCCN(CC(=O)Nc1cccc(C)c1C)C(=O)c1ccc2ccccc2n1	none (no result: TPT1 inh)
COc1cccc(NC(=S)N/N=C2\CC(C)(C)Oc3ccc(O)cc32)c1	none
COc1cc(C(=O)N2C[C@H]3CON(C)[C@H]3C[C@H]2c2ccc(N3CCCCC3)cc2)cc(OC)c1OC	none (no result: PKA-R2B act, TPT1 inh, PKA-R1A act)
Cc1ccc(CNC(=O)C2CC(=O)N(c3ccc(OCC(=O)N4CCCC4)cc3)C2)cc1 (stereo unspecified)	TPT1 inh 31.2 | caTPT1 confirm inactive | RNase T1 inh inactive
CCOC(=O)/C(C#N)=C(C)/C=C1\Sc2ccccc2N1CC	TPT1 inh 49 (not shown: Rpn11 block) | caTPT1 confirm 39 | RNase T1 inh 50
O=C(O)c1ccc(N=Nc2c(O)[nH]c3cc(Cl)ccc23)cc1	TPT1 inh 29, Rpn11 block active | caTPT1 confirm 54 | RNase T1 inh 67
N#CC1=C(N)n2c(s/c(=C\c3cccs3)c2=O)=C(C#N)C1c1cccs1 (stereo unspecified)	TPT1 inh 54, CSN inh 66 (not shown: Rpn11 block) | caTPT1 confirm 42 | RNase T1 inh 54
CCC(NC(=O)Cc1c(C)c2cc3c(cc2oc1=O)OC(C)(C)CC3)C(=O)O (stereo unspecified)	none
OCCCNc1ncnc2sc3c(c12)CCN(Cc1ccccc1)C3	TPT1 inh 24 | caTPT1 confirm 49 | RNase T1 inh 64
CCN(C(=O)COC(=O)c1ccc([N+](=O)[O-])o1)c1cccc2ccccc12	none (no result: TPT1 inh)
C[C@@H]([C@@H](O)c1ccccc1)N(C)C(=O)C(N)Cc1ccccc1 (stereo partly specified)	none
COc1cc(/C=C2\SC(c3ccc(C)cc3)=NC2=O)cc(OC)c1OC	HNF4A DNA FP 51, TPT1 inh 30, CSN inh 49 (not shown: Rpn11 block) | caTPT1 confirm 40 | RNase T1 inh 50
O=C(COc1ccc2ccccc2c1)NCC1CCCO1 (stereo unspecified)	none
COc1ccc(C)c2sc(=NC(=O)c3cccc(N4C(=O)CCC4=O)c3)n(C)c12	TPT1 inh 38 | caTPT1 confirm inactive | RNase T1 inh inactive
Clc1ccc(-c2nc(C3CCCCC3)no2)cc1	none
CCc1nnc(NS(=O)(=O)c2ccc(Nc3ccc([N+](=O)[O-])c4nonc34)cc2)s1	HNF4A DNA FP 38, TPT1 inh 27 | caTPT1 confirm 33 | RNase T1 inh 49
O=C1S/C(=C\c2ccc(N3CCOCC3)o2)C(=O)N1Cc1c(F)cccc1Cl	TPT1 inh 148 (not shown: Rpn11 block) | caTPT1 confirm 190 | RNase T1 inh 174
O=C1NC(=S)N(C(=O)c2ccc(F)cc2)/C1=C/c1cccnc1	none (no result: PKA-R2B act, PKA-R1A act)
C[C@H](NC(=O)Cc1cccc2ccccc12)C(=O)N1CCCN(C)CC1	none
CC(C)(C)c1ccccc1NC(=S)NC1CCCCC1	none
COC(=O)C1(C)NC(=O)c2ccccc2N1 (stereo unspecified)	none
Cn1cc(/C=C2\SC(=O)NC2=S)c2ccccc21	none
Cc1ccccc1Nc1nc(N)nc(COC(=O)CC2CC3CCC2C3)n1 (stereo unspecified)	none
COc1ccc(N/C=C\C(=O)c2ccc3ccccc3c2)cc1	none
O=C1c2ccccc2S(=O)(=O)c2cc(N3CCC4(CC3)OCCO4)ccc21	TPT1 inh 30 (no result: HNF4A DNA FP, PKA-R2B act, PKA-R1A act, CSN inh, Rpn11 block) | caTPT1 confirm 45 | RNase T1 inh 56
COc1ccc(O)c(/C=C2/SC(=S)N(Cc3ccccc3)C2=O)c1	TPT1 inh 93.2 (not shown: Rpn11 block) | caTPT1 confirm 103.8 | RNase T1 inh 102.8
O=C1CCCCC1C(O)c1ccc(Cl)cc1 (stereo unspecified)	TPT1 inh 82 (no result: HNF4A DNA FP, PKA-R2B act, PKA-R1A act, CSN inh, Rpn11 block) | caTPT1 confirm inactive | RNase T1 inh inactive
CC(=O)N1c2ccc(S(=O)(=O)NCCC(=O)Nc3ccc(C)c(F)c3)cc2CC1C (stereo unspecified)	none
O=C(O)C(=O)/C(=C\c1cccc(Cl)c1)c1ccc2ccccc2n1	TPT1 inh 30 | caTPT1 confirm 42 | RNase T1 inh 58
Cc1cc(C(=O)NCC23CC4CC(CC(C4)C2)C3)c(C)o1	none (no result: HNF4A DNA FP, PKA-R2B act, PKA-R1A act, CSN inh, Rpn11 block)
N#CC1(C#N)CC(C=O)=C(N)C1(C#N)CC(=O)c1ccc(F)cc1 (stereo unspecified)	TPT1 inh 56.9 | caTPT1 confirm 31.6 | RNase T1 inh 42.5
Cc1ccc(NC(=O)c2cc(S(=O)(=O)N3CCOCC3)c(Br)s2)cc1	TPT1 inh 29 | caTPT1 confirm inactive | RNase T1 inh inactive
